HSF-1 act: increases HSF-1 driven luciferase reporter signal. AID 504408. NIH3T3-HGL HSF-1 luciferase reporter, MG132, 8 h; 100% = twice DMSO control signal. activation, % at 9 µM. 300,000 tested, 1.7% active;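 active means mean replicate activation of at least 50% with a set share of replicates each reaching 50%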;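 further: 0% = median of the neutral control wells and 100% = twice that signal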
T cruzi repl: blocks replication of Trypanosoma cruzi; 300,000 tested, 1.4% active; T. cruzi beta-gal in NIH3T3, luminescence, 90 h; inhibition, % (no concentration beside the values);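 active means mean inhibition across valid replicates above about 55%, limit read from the data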;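 further: signal also drops with host cell toxicity which is not excluded here; 0% = plate median of DMSO wells and 100% = zero luminescence signal; higher percent means less beta-gal luminescence so fewer parasites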
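compound dosing = single 50 nL compound addition per well in DMSO | material = NIH/3T3 host cells with β-galactosidase reporter T. cruzi | input = 5,000 host fibroblasts per well | timing = ≥90 h infection period, 3 h prior cell attachment | read-out basis = percent inhibition of parasite-derived β-gal signal | detection = GalScreen β-gal luminescence, detergent lysis, 60 min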
CaV13 FRET inh: Primary screen for inhibitors of IQ motif and Ca2+-dependent inactivation inhibitor domain binding in CACNA1D, Förster resonance energy transfer in living cells, … | 340,000 tested, 0.098% active | inhibition, % at 12.3 µM | HEK cells, CFP/YFP FRET ICDI-IQ, plate reader, 10 min; percent FRET-ratio fall versus neutral wells;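 active means mean replicate inhibition of at least 30% and at least 1% of replicates passing that level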;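 further: 0% = median of the neutral control wells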
Glyco luc inh: blocks N-linked glycosylation in D54 reporter cells; D54 ERlucT glycosylation luciferase reporter, 24 h; percent of 100 nM tunicamycin response; reporter increase, % at 12.5 µM; AID 588692; 360,000 tested, 0.23% active;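 active means mean luciferase reporter signal, scaled so untreated is 0 and the glycosylation-blocking control 100, at or above a set limit in every replicate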;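 further: luciferase carries N-glycosylation sites so blocking glycosylation raises the light; 0% = median of neutral control wells and 100% = median of 100 nM tunicamycin wells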
PvdQ acylase: P. aeruginosa PvdQ acylase inhibition. 340,000 tested, 0.063% active. inhibition, % at 10 µM. purified PvdQ acylase, fluorescence plate reader. AID 488965; in the data active means inhibition above about 30%, passing the limit was not always enough;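 further: 0% = vehicle neutral wells and 100% = reference inhibitor wells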
PfHsp90 yeast 2: reduces growth (ATP signal) of yeast expressing P. falciparum Hsp90. 310,000 tested, 0.32% active. S. cerevisiae expressing PfHsp90, BacTiter-Glo ATP, 48 h; yeast lacking PDR1 and PDR3 efflux regulators. inhibition, % at 9.4 µM;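 active means every replicate shows inhibition above about 80%, whatever the replicate mean, limit read from the data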;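 further: 0% = DMSO neutral controls and 100% = 20 µM radicicol positive controls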
Active calls of the source: *; ? = inconclusive; / = no result shown. Most compounds without a hit are left out; they make up all but 3% or so of the library.

SMILES	HSF-1 act	T cruzi repl	CaV13 FRET inh	Glyco luc inh	PvdQ acylase	PfHsp90 yeast 2
Cc1ccc(C(=O)N(C)[C@H]2C[C@H]3c4[nH]c5c(-c6ccccc6)cccc5c4CCN3C(=O)[C@H]2[C@H](C)O)cc1	/	/	-3.8	/	/	/
CC(C)C[C@H](NC(=O)c1ccccn1)C(=O)N1CCC[C@H]1C(=O)NCc1ccccc1	/	/	-12.2	/	/	/
CCCN(C(=O)C1CCCN(c2ncnc3c2nc2n3CCCCC2)C1)c1ccccc1C (centres undefined)	/	/	-6.9	/	/	/
CC(=O)/C(=C/c1ccccc1)C(=O)Nc1ccccc1C	54.7*	4.4	-7.6	12.7	11.9	-83.3
O=C(CSc1nnnn1-c1cccc2ccccc12)Nc1ccc(N2CCOCC2)c(Cl)c1	31.6	73.2*	-8.7	-2.1	-2.6	-4.2
COc1ccc(CN(C)C(=O)[C@@H](Cc2ccccc2)NC(=O)[C@H]2O[C@@H](n3ccc(N)nc3=O)[C@H](O)[C@@H]2O)cc1OC	/	/	-3.6	/	/	/
C=CCN(c1ccccc1)S(=O)(=O)c1cccc(C(=O)NC2CCN(Cc3ccccc3)CC2)c1	-14.1	60.9*	-6.0	-1.6	-10.3	-3.6
O=C(Nc1cc(S(=O)(=O)N2CCOCC2)ccc1-n1cncn1)c1ccc(Cl)cc1	-0.3	63.1*	-4.7	1.1	0.9	-16.5
Cc1cc(Cl)c(OCCOCCN2CCN(C)CC2)c(Br)c1	0.5	58.7*	-1.3	-0.2	-11.8	9.0
CN(C)c1ccc(C=c2c3ccccc3n3c2cc(-c2ccccc2)[n+]3C)cc1	/	/	-5.3	?	-6.2	104.7*
CNc1ncnc2c1cnn2C1CCCCO1 (centres undefined)	/	/	-5.1	-0.4	-8.9	-2.0
N/C(=N\OC(=O)c1ccco1)c1ccccc1	54.6*	-2.3	-5.4	-6.9	-3.5	-16.8
CSc1ccc(Cn2c(C)c(C(=O)NCc3cccc(Cl)c3)sc2=O)cc1	/	/	42.0*	-7.5	/	/
CCCSc1nc2cc(S(=O)(=O)N3CCOCC3)ccc2n1CC	9.1	13.5	-7.5	-2.1	-15.2	-19.4
COc1ccc(-c2nc(NCCCN(C)C)c3ccccc3n2)cc1	5.4	10.8	-3.3	42.7*	11.1	4.0
O=C(NCCc1c[nH]c2ccccc12)c1[nH]c(C(F)(F)F)nc1-c1ccccc1	/	/	-3.6	-0.9	/	/
C=CCOc1ccccc1CNc1cccc(F)c1	14.0	4.4	-4.8	1.4	-23.8	0.7
CCOC(=O)C1CSCCS(=O)(=O)N1Cc1cc(F)ccc1Br (centres undefined)	/	/	-3.8	/	/	/
Cc1ccccc1OCc1nc2ccccc2[nH]1	31.0	9.8	-4.5	-3.7	-13.7	-3.3
Cc1ccccc1S(=O)(=O)N1CCCc2nc(-c3ccc(Br)cc3)ccc21	/	/	-4.2	/	/	/
N/C(=N\OC(=O)C1CCCCC1)c1ccc(Cl)cc1	84.5*	-5.2	-5.6	1.6	-9.8	-19.4
CSc1ccc(NC(=O)C2(C)CCN2C(=O)Cc2ccc(C(C)(C)C)cc2)cc1 (centres undefined)	/	/	-10.2	-1.6	/	/
Cc1c(C(=O)NCc2cccc(Cl)c2)sc(=O)n1Cc1cccc(F)c1	/	/	4.6	-7.7	/	/
Cc1csc(-c2nc3ccccc3n2C(C(=O)NC(C)(C)C)c2ccccc2)c1 (centres undefined)	/	/	-15.8	/	/	/
O=C(C=Cc1ccccc1)c1c[nH]c2ccccc2c1=O	/	/	-7.1	-8.2	10.6	16.6
SMILES	HSF-1 act	T cruzi repl	CaV13 FRET inh	Glyco luc inh	PvdQ acylase	PfHsp90 yeast 2
COC(=O)C1=C(C)N(C)C(=NCc2ccc(OC)cc2)NC1c1ccc(F)cc1 (centres undefined)	/	/	-9.1	/	/	/
CCN(CC)Cc1c(O)c(Cl)cc2c(C)c(C)c(=O)oc12	-3.8	0.9	/	0.9	-16.7	2.9
COc1cc(/C=C(\C#N)C(N)=O)ccc1OS(=O)(=O)c1ccc(C)cc1	/	4.8	-4.9	5.8	-2.7	13.0
Oc1ccc(F)cc1-c1cc(-c2ccc3c(c2)OCCO3)n[nH]1	105.3*	1.4	/	-7.2	?	16.8
CCOc1ccc(-n2c(SCc3nc(-c4ccc(C)cc4)no3)nnc2-c2ccncc2)cc1	-21.9	58.1*	-1.9	-5.6	7.4	/
NC(=O)CC(NC(=O)Cc1ccc(Br)cc1)c1ccc(NC2CCC2)c([N+](=O)[O-])c1 (centres undefined)	-7.5	2.0	/	39.5*	5.9	/
N/C(Cc1cccc2ccccc12)=N\OC(=O)c1ccc(Br)o1	/	/	-6.4	/	/	/
C[C@H]1CN([C@@H](C)CO)S(=O)(=O)c2ccc(C#CC3(O)CCCC3)cc2O[C@@H]1CN(C)C(=O)Cc1cccnc1	/	/	-6.1	1.8	/	/
O=C(N/N=C/c1ccc([N+](=O)[O-])o1)c1cc(-c2cccc(Br)c2)nc2ccccc12	41.0	63.0*	-4.9	2.7	-15.2	-12.3
C=C1CCC[C@]2(C)C[C@H]3OC(=O)C(CNC(CC)CO)[C@H]3CC12 (some centres undefined)	142.1*	-54.5	-5.1	-15.3	-15.5	1.4
CN1/C(=C\C=C(/C#N)C(=O)Nc2ccccc2F)C(C)(C)c2ccccc21	0.1	25.9	0.3	-1.9	-8.1	15.7
O=C(Nc1ccccc1N1CCN(C(=O)c2ccc(Cl)cc2)CC1)c1cccc([N+](=O)[O-])c1	70.7*	54.8*	/	3.0	-11.7	16.5
CCOC(=O)c1nnc(-c2ccccc2)nc1Sc1ccccc1Cl	159.4*	12.6	-1.2	-0.9	-10.2	/
Cc1ccc(S(=O)(=O)N(C(=O)c2ccncc2)c2ccc(OC(=O)c3ccncc3)cc2)cc1	27.7	-6.4	-4.3	-0.4	-0.4	94.9*
O=C(NCCc1ccc(Cl)cc1)c1ccc2nccnc2c1	60.4*	-12.8	-1.9	-3.8	-15.3	9.9
S=C(Nc1ccccc1Cl)N(Cc1cccnc1)Cc1ccco1	0.7	38.0	-2.2	-1.2	-13.8	-37.4
O=[N+]([O-])c1ccc2nc(C3CCCCC3)[nH]c2c1	21.6	0.9	-19.8	2.4	-4.9	-15.5
COc1ccc(CCN(Cc2cccs2)S(=O)(=O)c2ccc(-n3cnnn3)c(OC)c2)cc1OC	-5.1	33.4	-7.9	-4.2	-18.7	31.3
Cc1ccc2[nH]c3c(N4CCc5ccccc5C4)ncnc3c2c1	92.0*	7.6	-3.1	6.6	-6.6	-1.3
NC(=O)CC(NC(=O)Cc1ccc(Cl)cc1)c1ccc(NCCc2ccccc2F)c([N+](=O)[O-])c1 (centres undefined)	-12.6	5.2	-5.8	0.5	7.0	5.3
COc1ccc(C(=O)/C=C/C(=O)N(CC(=O)NC2CCCCC2)Cc2ccccc2)c(O)c1	169.9*	59.7*	-18.5	8.3	-12.3	27.4
O=C(OCc1ccccc1)N1Cc2ccnnc2CC1c1ccccc1-c1ccc(C(F)(F)F)cc1 (centres undefined)	/	/	-4.3	/	/	/
Cc1cccc(OCCNc2cc(N3CCN(C)CC3)ccc2[N+](=O)[O-])c1	-4.7	67.3*	-8.1	12.3	-9.5	35.3
CCN1C(=O)c2cccc3c(S(=O)(=O)NCc4ccccc4)ccc1c23	/	/	-11.6	1.7	10.3	/
O=[N+]([O-])/C=C\c1ccc(N2CCCC2)c(F)c1	79.2*	1.5	/	5.1	-11.0	105.5*
Cc1ccc(C(=O)N/C(=C/c2cccs2)C(=O)NCCc2c[nH]c3ccccc23)cc1	16.7	13.0	-19.9	55.3*	7.5	-11.7
S=c1[nH]c(-c2ccc(Br)cc2)cn1CCc1ccccc1	62.0*	0.2	-6.4	1.1	-16.3	19.1
CN1CCN(NC(=O)c2cc([N+](=O)[O-])cc([N+](=O)[O-])c2)CC1	18.7	69.9*	-3.9	1.8	-12.0	22.2

Source: PubChem BioAssay (Broad Institute)
